# Bioassay records (PubChem BioAssay)
# The list is not random: actives were taken first. Their share in the collection is about 2%.
# FID counter: compounds displacing fluorescent DNA intercalator, primary screen, artefact control for HCV NS3 helicase inhibitor project, biochemical, FID fluorescence; actives 0.17% (n = 290,000); DNA fluorescent intercalator displacement; inhibition, % at 7.9 µM; in the data active = inhibition above about 37%;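 also: 0% = vehicle and 100% = reference compound; higher means more ethidium bromide displaced from hairpin DNA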
# GPR7 antagonist: GPR7 receptor antagonists, primary screen, cell-based, fluorescence, single concentration. Neuropeptides B/W receptor type 1 (Homo sapiens), P48145. GPR7-expressing cells, fluorescence antagonist assay. inhibition, % at 4.4 µM. actives 1.1% (n = 290,000); in the data active = inhibition above about 16%, passing the limit was not always enough;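 also: cells stimulated with the agonist NPW; 0% = agonist with vehicle and 100% = vehicle without agonist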
# Target sequence (P48145 whole entry, looked up): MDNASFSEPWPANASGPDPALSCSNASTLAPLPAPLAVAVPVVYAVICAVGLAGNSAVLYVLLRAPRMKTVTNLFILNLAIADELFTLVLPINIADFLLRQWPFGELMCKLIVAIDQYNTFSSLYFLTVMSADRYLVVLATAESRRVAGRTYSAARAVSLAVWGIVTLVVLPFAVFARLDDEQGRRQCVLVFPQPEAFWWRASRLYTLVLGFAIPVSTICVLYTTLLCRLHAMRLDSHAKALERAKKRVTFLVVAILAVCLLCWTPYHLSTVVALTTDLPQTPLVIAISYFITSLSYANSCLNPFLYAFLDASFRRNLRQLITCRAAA
# ZTA DNA inh: ZTA (EBV) inhibition in EBNA-1 counter-screen; inhibition, % at 11 µM; actives 0.15% (n = 320,000); ZTA-DNA binding, fluorescence polarization; P03206; in the data active = inhibition above about 33%
# Target sequence (P03206 whole entry, looked up): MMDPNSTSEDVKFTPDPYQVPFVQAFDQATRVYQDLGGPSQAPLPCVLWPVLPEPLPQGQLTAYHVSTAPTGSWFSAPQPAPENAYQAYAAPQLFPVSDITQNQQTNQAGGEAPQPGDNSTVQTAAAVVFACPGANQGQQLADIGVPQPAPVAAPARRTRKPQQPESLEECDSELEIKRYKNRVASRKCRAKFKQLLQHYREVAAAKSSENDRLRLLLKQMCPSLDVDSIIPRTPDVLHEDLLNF
# NS3 helicase inh: inhibitors of HCV NS3 helicase, primary screen, biochemical, Cy5 molecular beacon fluorescence. Hepatitis C virus NS3 helicase. NS3 helicase DNA unwinding. inhibition, % at 10.9 µM. actives 0.56% (n = 290,000);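 active = inhibition above the mean of all tested compounds plus 3 SD, set per campaign, cut at about 35% in these data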;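 also: 0% = DMSO wells and 100% = thioflavine S control wells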
#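 test system = hepatitis C virus NS3 helicase domain fragment enzyme | reagent = annealed dual-labelled DNA beacon duplex, ATP-started | times = 1 h at 25 °C | detection = Cy5 fluorescence, 0 and 60 min reads | read-out basis = percent inhibition from t60/t0 fluorescence ratio | control set = DMSO and thioflavine S | replication = one well per compound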
# EBNA-1 inh: EBNA-1 DNA-binding inhibitors, primary screen, biochemical, fluorescence polarization; AID 1950, 2009; actives 0.34% (n = 300,000); inhibition, % at 14.8 µM; in the data active = inhibition above about 28%
# * = called active by the depositor; / = no result given; ! = a repeat was not active.
SMILES,FID counter,GPR7 antagonist,ZTA DNA inh,NS3 helicase inh,EBNA-1 inh
CCOC(=O)COc1ccc(S(=O)(=O)Nc2ccc3c(c2)OCO3)cc1,48*,17,-15,0,-4
Cc1ccc(S(=O)(=O)NCc2ccc(C(=O)NCCN(Cc3ccccc3)C(C)C)cc2)cc1,39*,18,2,-32,14
Cc1ccc(N(CC(=O)NCCc2ccc(F)cc2)S(=O)(=O)c2ccc(Cl)c([N+](=O)[O-])c2)c(C)c1,-16,48*,-3,-2,-4
c1ccc(-c2ccc(C(c3ccccc3)n3ccnc3)cc2)cc1 (stereo unspecified),-9,36*!,4,-65,-4
COc1cccc(-c2ccc(NC(=O)C3CCCN(Cc4cnn(C(C)C)c4)C3)cc2)c1 (stereo unspecified),36,20*,-13,-41,2
COc1cc(OC)cc(C(=O)N[C@H](C(=O)OCC(=O)Nc2ccc(C(N)=O)cc2)C(C)C)c1,-20,-1,-3,7,1
COc1cc(CNCCO)cc(Cl)c1OCc1ccc(Cl)cc1Cl,43*,58*,-14,-60,-4
O=C(NCc1ccccc1)C(c1ccc(F)cc1)N(Cc1ccco1)C(=O)c1ccccn1 (stereo unspecified),-18,7,8,-1,-5
CC(C)(C)C(=O)Nc1nnc(SCC(=O)NC2CC2)s1,-1,-6,9,2,2
CCOC(=O)CCNC(=O)N1CCC(CCOc2ccccc2)(C(=O)OCC)CC1,-39,-4,-6,2,-1
CC(C)CC(c1nnnn1C(C)(C)C)N1CCN(C2CCCC2)CC1 (stereo unspecified),8,18*,-14,-4,-15
C=CCNc1nc2ccccc2nc1NS(=O)(=O)c1ccc(OC)cc1,-21,7,-14,11,-9
CCN(CC(=O)NCc1ccc(F)cc1)C(=O)/C=C/c1cc(OC)ccc1OC,-25,-3,/,-7,/
Cc1nnc(NC(=O)c2ccc(F)c(S(=O)(=O)N3CCCCC3)c2)s1,-17,-11,13,9,4
C[C@H]1CN=C(Nc2ccccc2)N1CCC1CCCC1,-6,-6,6,3,9
N=C1/C(=C/c2cccs2)C(=O)N=C2SN=C(SCc3ccccc3)N12,-7,-10,-11,18,-3
COc1ccc(C2(C)NC(=O)N(CC(=O)c3cc(C)n(C4CC4)c3C)C2=O)cc1OC (stereo unspecified),/,/,18,/,/
Cc1ccc(S(=O)(=O)Nc2ccc(NC(=O)c3c(F)c(F)c(F)c(F)c3F)cc2)cc1,-13,78*,3,14,-16
O=C(O)C1Nc2c(Cl)cc(Cl)c(Cl)c2C2C=CCC12 (stereo unspecified),-9,-11,-9,57*,0
CC(C)c1onc(C(=O)N(C)Cc2ccccc2)c1[N+](=O)[O-],-5,-2,39*,-3,9
Cc1ccc(-c2nc(N3CCOCC3)sc2C(=O)N2CCCCC2)cc1,-37,25*,5,18,0
Cc1ccc(S(=O)(=O)NCCC(=O)Nc2ncccc2O)cc1C,/,/,4,/,13
CCOC(=O)c1c(C)[nH]c(C(=O)OCC(=O)Nc2cc(Cl)ccc2OC)c1C,-1,-12,16,2,13
Cc1ccccc1NC(=O)C1(NC(=O)c2cccc(N3C(=O)CSC3c3ccccc3)c2)CCCCC1 (stereo unspecified),-31,20*,-3,-9,-3
C#CCOCCOCCOCCNc1nc(N2CCN(C(=O)[C@H](CCCCN)n3cc([C@@H](N)CC(C)C)nn3)CC2)nc(N2CCN(C(=O)[C@H](Cc3ccc(O)cc3)n3cc([C@@H](N)CC(C)C)nn3)CC2)n1,44*,-10,-28,-70,-6
SMILES,FID counter,GPR7 antagonist,ZTA DNA inh,NS3 helicase inh,EBNA-1 inh
O=C(C1CC1)N(CCN(Cc1ccccc1)C(=O)C1CC1)Cc1ccccc1,-35,43*,9,0,-1
Cn1c(=O)oc2cc(S(=O)(=O)N3CCN(c4ccccc4)CC3)ccc21,1,-17,1,0,3
COc1ccc(OC)c(-c2cc(C(=O)NCc3ccc(Cl)cc3)no2)c1,-4,-13,21,1,30*
CSCC[C@H](N)C(=O)N1CCC(C(=O)N[C@H](C)C(=O)NC(C)c2ccccc2)CC1 (stereo partly specified),-1,2,16,-19,7
Cn1ccnc1C1CCCCN1Cc1nc(-c2ccc3c(c2)OCO3)no1 (stereo unspecified),11,49*,-3,-7,-4
Cc1cc(N2CCN(C)CC2)nc2ccc(NC(=S)NCCN3CCc4ccccc4C3)cc12,38*,0,-3,-32,-10
COc1ccc(CNCCc2ccc(Cl)cc2)cc1OCc1ccccc1,24,6,-22,-73,-11
NC(=O)c1ccc(NC(=O)COC(=O)/C=C/c2cccs2)cc1,-1,-9,-7,5,-3
CCOC(=O)N1CCC(N2C(=O)c3ccc(C(=O)Nc4ccc(OC)c(OC)c4)cc3C2=O)CC1,-6,-1,20,2,8
CC(C(=O)Nc1ccc(OCc2ccccc2)cc1)N1CCCC1 (stereo unspecified),11,-1,8,2,-2
CCCn1cnc2c(=S)nc(N)[nH]c21,-9,18*,1,12,-1
O=C(CNC(=O)C(c1ccccc1)c1ccccc1)N/N=C/c1cccnc1,-14,20*,-5,9,8
O=C1C(=O)N(Cc2ccccc2)C(=O)N1CCN1C(=O)c2ccccc2C1=O,-9,19*,3,-10,-3
CCN(CC)CC(=O)Nc1cc(N(C)C)nc2ccccc12,49*,-8,-8,-7,-15
CCN1/C(=C/c2ccc3ccccc3[n+]2CC)C=Cc2ccccc21,14,53*,7,-1,5
CCn1c(C)c(C)c2cc(C(=O)NCCCN3CCCCC3C)ccc21 (stereo unspecified),6,-11,-1,-12,-5
CN(C)S(=O)(=O)c1cc(NC(=O)COC(=O)CCSc2ccc(Cl)cc2)ccc1Cl,-5,21*,-24,7,-11
CCOC(=O)/C=C/S(=O)(=O)c1ccc(NC(C)=O)cc1,1,18*,8,5,12
C=CCc1cccc(/C=N/NC(=O)c2ccccc2OC)c1O,-8,19*,-15,-32,8
COc1ccc(/C=C2\C(=O)N(c3nc(-c4ccc(Br)cc4)cs3)N=C2c2ccccc2)cc1,-12,-19,/,23,/
CC1CCCCC1NS(=O)(=O)c1ccc(S(=O)(=O)N2CCCC2)cc1 (stereo unspecified),-26,15*,4,14,5
Cc1cc(C(=O)CSc2nc3ccccc3o2)c(C)n1CC1CCCO1 (stereo unspecified),-9,-14,2,1,-1
CN(C)CCNc1c2c(nc3ccccc13)CCC2,45*,-4,-16,2,-5
